Measurements taken from ChEMBL document CHEMBL4145462, “Nitrogen-containing ecdysteroid derivatives vs. multi-drug resistance in cancer: Preparation and antitumor activity of oximes, oxime ethers and a lactam” (Eur J Med Chem, 2018).

Tests used:
[1] = Synergistic cytotoxicity against mouse L5178 cells expressing human ABCB1 assessed as combination index at ED50 using 15:1 test compound to doxorubicin ratio after 48 hrs by MTT-based checkerboard microplate method; type: functional
Summary of the method: (§1)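 Checkerboard microplate combinations of compound with doxorubicin at constant molar ratios. 5 × 10^4 cells/well in McCoy's 5A, 48 h at 37°C, 5% CO2. MTT added to 0.5 mg/mL final for 4 h, SDS/HCl overnight, OD read at 540 and 630 nm. Combination indices derived per ratio for 50%, 75% and 90% growth inhibition by median-effect analysis.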

[2] = Cytotoxicity against mouse L5178 cells after 48 hrs by MTT assay; type: functional, cell-based; conditions: L5178, 48 h
Summary of the method: (§2)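 Parental mouse lymphoma L5178 and the MDR line made by pHa MDR1/A retrovirus transfection, selected with 60 µg/L colchicine. Grown in McCoy's 5A with horse serum at 37°C, 5% CO2. 5 x 10^4 cells/well, serial compound dilutions, 48 h. MTT added to 0.5 mg/mL final for 4 h, then 10% SDS in 0.01 M HCl overnight, OD read at 540 and 630 nm. IC50 taken as median cytotoxic activity (Dm) from control lanes of checkerboard plates, n=2.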

[3] = Synergistic cytotoxicity against mouse L5178 cells expressing human ABCB1 assessed as combination index at ED50 using 30:1 test compound to doxorubicin ratio after 48 hrs by MTT-based checkerboard microplate method; type: functional; summary of the method: as §1
[4] = Synergistic cytotoxicity against mouse L5178 cells expressing human ABCB1 assessed as combination index at ED75 using 15:1 test compound to doxorubicin ratio after 48 hrs by MTT-based checkerboard microplate method; type: functional; summary of the method: as §1
[5] = Synergistic cytotoxicity against mouse L5178 cells assessed as combination index at ED90 using 600:1 test compound to doxorubicin ratio after 48 hrs by MTT-based checkerboard microplate method; type: functional; summary of the method: as §1
[6] = Cytotoxicity against mouse L5178 cells expressing human ABCB1 after 48 hrs by MTT assay; type: functional, cell-based; conditions: L5178, 48 h; summary of the method: as §2
[7] = Synergistic cytotoxicity against mouse L5178 cells assessed as combination index at ED75 using 300:1 test compound to doxorubicin ratio after 48 hrs by MTT-based checkerboard microplate method; type: functional; summary of the method: as §1
[8] = Synergistic cytotoxicity against mouse L5178 cells assessed as combination index at ED50 using 300:1 test compound to doxorubicin ratio after 48 hrs by MTT-based checkerboard microplate method; type: functional; summary of the method: as §1
[9] = Synergistic cytotoxicity against mouse L5178 cells expressing human ABCB1 assessed as combination index at ED90 using 30:1 test compound to doxorubicin ratio after 48 hrs by MTT-based checkerboard microplate method; type: functional; summary of the method: as §1
[10] = Synergistic cytotoxicity against mouse L5178 cells expressing human ABCB1 assessed as combination index at ED90 using 60:1 test compound to doxorubicin ratio after 48 hrs by MTT-based checkerboard microplate method; type: functional; summary of the method: as §1
[11] = Synergistic cytotoxicity against mouse L5178 cells expressing human ABCB1 assessed as combination index at ED90 using 15:1 test compound to doxorubicin ratio after 48 hrs by MTT-based checkerboard microplate method; type: functional; summary of the method: as §1
[12] = Synergistic cytotoxicity against mouse L5178 cells assessed as combination index at ED75 using 600:1 test compound to doxorubicin ratio after 48 hrs by MTT-based checkerboard microplate method; type: functional; summary of the method: as §1
ABCB1 (P-glycoprotein) [13] = target: T1, ABCB1 (P-glycoprotein) (Homo sapiens, UniProt P08183); experiment: Inhibition of human ABCB1 expressed in mouse L5178 cells assessed as increase in rhodamine-123 accumulation at 20 uM after 10 mins by flow cytometric analysis relative to control; type: cell-based; conditions: mouse L5178 cells expressing human ABCB1, probe rhodamine-123
T1 sequence (P08183 whole entry): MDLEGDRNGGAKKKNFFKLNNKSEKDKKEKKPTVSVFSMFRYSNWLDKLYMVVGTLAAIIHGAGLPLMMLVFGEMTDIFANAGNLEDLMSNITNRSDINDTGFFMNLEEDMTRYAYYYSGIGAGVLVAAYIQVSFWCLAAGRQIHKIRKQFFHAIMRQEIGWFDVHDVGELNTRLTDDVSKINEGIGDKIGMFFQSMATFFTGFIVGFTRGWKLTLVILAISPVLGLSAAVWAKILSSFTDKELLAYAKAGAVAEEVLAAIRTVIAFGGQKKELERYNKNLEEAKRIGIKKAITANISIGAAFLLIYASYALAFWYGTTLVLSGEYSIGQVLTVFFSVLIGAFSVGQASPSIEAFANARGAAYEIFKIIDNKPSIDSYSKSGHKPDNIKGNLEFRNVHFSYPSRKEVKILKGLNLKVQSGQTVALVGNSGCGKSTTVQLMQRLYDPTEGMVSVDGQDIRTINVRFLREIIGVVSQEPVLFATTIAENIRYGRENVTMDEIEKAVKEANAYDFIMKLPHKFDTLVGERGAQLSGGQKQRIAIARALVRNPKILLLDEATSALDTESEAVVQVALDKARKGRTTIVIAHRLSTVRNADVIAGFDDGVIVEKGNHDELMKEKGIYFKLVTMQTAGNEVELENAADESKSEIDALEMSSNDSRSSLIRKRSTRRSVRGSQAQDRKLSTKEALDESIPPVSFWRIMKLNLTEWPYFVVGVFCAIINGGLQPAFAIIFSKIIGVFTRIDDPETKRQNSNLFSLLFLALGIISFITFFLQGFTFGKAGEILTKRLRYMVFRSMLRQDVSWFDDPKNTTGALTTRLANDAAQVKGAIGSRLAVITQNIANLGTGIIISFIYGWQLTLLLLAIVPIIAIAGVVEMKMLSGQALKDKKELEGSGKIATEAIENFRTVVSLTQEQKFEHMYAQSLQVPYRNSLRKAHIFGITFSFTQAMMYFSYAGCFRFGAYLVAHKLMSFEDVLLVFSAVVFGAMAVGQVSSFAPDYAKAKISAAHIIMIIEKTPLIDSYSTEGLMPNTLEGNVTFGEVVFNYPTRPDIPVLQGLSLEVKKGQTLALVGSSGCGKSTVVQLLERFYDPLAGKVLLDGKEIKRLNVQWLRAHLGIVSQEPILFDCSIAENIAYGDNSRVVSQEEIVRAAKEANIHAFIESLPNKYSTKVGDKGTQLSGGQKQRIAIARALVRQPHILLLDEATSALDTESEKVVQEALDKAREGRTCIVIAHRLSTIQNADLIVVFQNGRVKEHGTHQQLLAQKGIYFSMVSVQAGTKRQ
Summary of the method: (§3)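 Cells at 2 × 10^6/mL were preincubated 10 min with compound. Rhodamine 123 then added to 5.2 µM final, 20 min at 37 °C. Cells washed twice in PBS, resuspended and read by flow cytometry. Percent inhibition was scaled between MDR-cell accumulation (0%) and parental L5178 accumulation (100%). Controls: 100 nM tariquidar (positive) and 2% DMSO (negative).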

[14] = Synergistic cytotoxicity against mouse L5178 cells assessed as combination index at ED75 using 150:1 test compound to doxorubicin ratio after 48 hrs by MTT-based checkerboard microplate method; type: functional; summary of the method: as §1
[15] = Synergistic cytotoxicity against mouse L5178 cells expressing human ABCB1 assessed as combination index at ED75 using 30:1 test compound to doxorubicin ratio after 48 hrs by MTT-based checkerboard microplate method; type: functional; summary of the method: as §1
[16] = Synergistic cytotoxicity against mouse L5178 cells assessed as combination index at ED90 using 150:1 test compound to doxorubicin ratio after 48 hrs by MTT-based checkerboard microplate method; type: functional; summary of the method: as §1
[17] = Synergistic cytotoxicity against mouse L5178 cells expressing human ABCB1 assessed as combination index at ED75 using 60:1 test compound to doxorubicin ratio after 48 hrs by MTT-based checkerboard microplate method; type: functional; summary of the method: as §1
ABCB1 (P-glycoprotein) [18] = target: T1, ABCB1 (P-glycoprotein); experiment: Inhibition of human ABCB1 expressed in mouse L5178 cells assessed as increase in rhodamine-123 accumulation at 2 uM after 10 mins by flow cytometric analysis relative to control; type: cell-based; conditions: mouse L5178 cells expressing human ABCB1, probe rhodamine-123; summary of the method: as §3
[19] = Synergistic cytotoxicity against mouse L5178 cells assessed as combination index at ED90 using 300:1 test compound to doxorubicin ratio after 48 hrs by MTT-based checkerboard microplate method; type: functional; summary of the method: as §1
[20] = Synergistic cytotoxicity against mouse L5178 cells assessed as combination index at ED50 using 600:1 test compound to doxorubicin ratio after 48 hrs by MTT-based checkerboard microplate method; type: functional; summary of the method: as §1
[21] = Synergistic cytotoxicity against mouse L5178 cells assessed as combination index at ED50 using 150:1 test compound to doxorubicin ratio after 48 hrs by MTT-based checkerboard microplate method; type: functional; summary of the method: as §1
[22] = Synergistic cytotoxicity against mouse L5178 cells expressing human ABCB1 assessed as combination index at ED50 using 60:1 test compound to doxorubicin ratio after 48 hrs by MTT-based checkerboard microplate method; type: functional; summary of the method: as §1
[23] = Synergistic cytotoxicity against mouse L5178 cells assessed as combination index at ED50 using 37.5:1 test compound to doxorubicin ratio after 48 hrs by MTT-based checkerboard microplate method; type: functional; summary of the method: as §1
SiHa = experiment: Antiproliferative activity against human SiHa cells after 72 hrs by MTT assay; type: functional, cell-based
Summary of the method: (§4)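 Cells grown in MEM with 10% FCS, 1% non-essential amino acids and 1% penicillin-streptomycin. Seeded at 5000 cells/well, exposed to 0.1–30.0 µM compound for 72 h. MTT (5 mg/ml solution) was then added for 4 h, formazan dissolved in DMSO, and absorbance read at 545 nm. Cisplatin served as positive control. IC50 came from sigmoidal dose–response fits (log inhibitor vs normalized response, variable slope).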

HeLa = experiment: Antiproliferative activity against human HeLa cells after 72 hrs by MTT assay; type: functional, cell-based; summary of the method: as §4
[24] = Synergistic cytotoxicity against mouse L5178 cells assessed as combination index at ED90 using 37.5:1 test compound to doxorubicin ratio after 48 hrs by MTT-based checkerboard microplate method; type: functional; summary of the method: as §1
[25] = Synergistic cytotoxicity against mouse L5178 cells assessed as combination index at ED50 using 75:1 test compound to doxorubicin ratio after 48 hrs by MTT-based checkerboard microplate method; type: functional; summary of the method: as §1
[26] = Synergistic cytotoxicity against mouse L5178 cells assessed as combination index at ED75 using 37.5:1 test compound to doxorubicin ratio after 48 hrs by MTT-based checkerboard microplate method; type: functional; summary of the method: as §1
MCF7 = experiment: Antiproliferative activity against human MCF7 cells after 72 hrs by MTT assay; type: functional, cell-based; conditions: MCF7, 72 h; summary of the method: as §4
[27] = Synergistic cytotoxicity against mouse L5178 cells assessed as combination index at ED90 using 75:1 test compound to doxorubicin ratio after 48 hrs by MTT-based checkerboard microplate method; type: functional; summary of the method: as §1
[28] = Synergistic cytotoxicity against mouse L5178 cells assessed as combination index at ED75 using 75:1 test compound to doxorubicin ratio after 48 hrs by MTT-based checkerboard microplate method; type: functional; summary of the method: as §1
MDA-MB-231 = experiment: Antiproliferative activity against human MDA-MB-231 cells after 72 hrs by MTT assay; type: functional, cell-based; conditions: MDA-MB-231, 72 h; summary of the method: as §4

Row | inhibition at 10 min, 20 µM (ABCB1 (P-glycoprotein) [13]) | inhibition at 10 min, 2 µM (ABCB1 (P-glycoprotein) [18]) | Structure (SMILES) | CI [1] | IC50 [2] | CI [3] | CI [4] | CI [5] | IC50 [6] | CI [7] | CI [8] | CI [9] | CI [10] | CI [11] | CI [12] | CI [14] | CI [15] | CI [16] | CI [17] | CI [19] | CI [20] | other results
1 | 83% | 10.6% | CC(C)(O)CC[C@H]1OC(C)(C)O[C@]1(C)[C@H]1CC=C2C3=C/C(=N\O)[C@@H]4C[C@H]5OC(C)(C)O[C@H]5C[C@]4(C)[C@H]3CC[C@@]21C | 0.26 | 20.9 µM | 0.25 | 0.16 | 1.13 | 24.6 µM | 1.11 | 1.18 | 0.16 | 0.27 | 0.12 | 1.11 | 0.79 | 0.19 | 0.78 | 0.29 | 1.04 | 1.1 | CI [21]: 0.8; CI [22]: 0.34
2 | 89.4% | 21% | C=CCO/N=C1\C=C2[C@H](CC[C@]3(C)[C@@H]([C@@]4(C)OC(C)(C)O[C@@H]4CCC(C)(C)O)CC[C@@]23O)[C@@]2(C)C[C@@H]3OC(C)(C)O[C@@H]3C[C@@H]12 | 0.17 | 31.5 µM | 0.17 | 0.13 | 1.05 | 51.9 µM | 1.12 | 1.22 | 0.21 | 0.31 | 0.13 | 1.08 | 0.81 | 0.18 | 0.69 | 0.26 | 1.11 | 1.19 | CI [23]: 1.95; IC50 (SiHa): 25.5 µM; IC50 (HeLa): 15.6 µM; CI [24]: 0.89; CI [25]: 1.35; CI [26]: 1.28; IC50 (MCF7): 13.6 µM; CI [27]: 1.27; CI [28]: 1.27; IC50 (MDA-MB-231): 21.4 µM; CI [21]: 1.03; CI [22]: 0.24
3 | 20.9% | 2.54% | CC(C)(O)CC[C@H]1OC(C)(C)O[C@]1(C)[C@H]1CC[C@@]2(O)C3=CC(=O)[C@@H]4C[C@H]5OC(C)(C)O[C@H]5C[C@]4(C)[C@H]3CC[C@]12C | – | 110 µM | – | – | – | 97.7 µM | – | – | – | – | – | – | – | – | – | – | – | – | –
